In publication PMC9116722 (Cancer chemotherapy and pharmacology, 2022):

Assay: Adverse events
Assay type: in vivo, human
How it was run: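 Patients with germline BRCA-mutated cancers, or BRCA-wildtype TNBC or platinum-refractory ovarian cancer, took oral drug continuously twice daily in 28-day cycles. There were nine dose levels from 50 to 500 mg BID under 3+3 escalation, run separately per cohort after the first DLT. Toxicities were graded by CTCAE v4.0, with DLTs assessed during cycle 1.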

## C[C@]1(c2nc3c(C(N)=O)cccc3[nH]2)CCCN1 [veliparib]
BRCAmut and BRCAwt combined
  Abdominal pain, Any Grade: 6 (6) number of patients (%)
  Abdominal pain, Grade 1: 3 (3) number of patients (%)
  Abdominal pain, Grade 2: 1 (1) number of patients (%)
  Abdominal pain, Grade 3: 2 (2) number of patients (%)
  Abdominal pain, Grade 4: 0 (0) number of patients (%)
  Alkaline phosphatase increased, Any Grade: 6 (6) number of patients (%)
  Alkaline phosphatase increased, Grade 1: 3 (3) number of patients (%)
  Alkaline phosphatase increased, Grade 2: 2 (2) number of patients (%)
  Alkaline phosphatase increased, Grade 3: 1 (1) number of patients (%)
  Alkaline phosphatase increased, Grade 4: 0 (0) number of patients (%)
  Anemia, Any Grade: 31 (32) number of patients (%)
  Anemia, Grade 1: 19 (19) number of patients (%)
  Anemia, Grade 2: 10 (10) number of patients (%)
  Anemia, Grade 3: 1 (1) number of patients (%)
  Anemia, Grade 4: 1 (1) number of patients (%)
  Anorexia, Any Grade: 20 (20) number of patients (%)
  Anorexia, Grade 1: 17 (17) number of patients (%)
  Anorexia, Grade 2: 3 (3) number of patients (%)
  Anorexia, Grade 3: 0 (0) number of patients (%)
  Anorexia, Grade 4: 0 (0) number of patients (%)
  Any adverse event, Any Grade: 92 (94) number of patients (%)
  Any adverse event, Grade 1: 86 (88) number of patients (%)
  Any adverse event, Grade 2: 54 (55) number of patients (%)
  Any adverse event, Grade 4: 3 (3) number of patients (%)
  Aspartate aminotransferase increased, Any Grade: 9 (9) number of patients (%)
  Aspartate aminotransferase increased, Grade 1: 8 (8) number of patients (%)
  Aspartate aminotransferase increased, Grade 2: 0 (0) number of patients (%)
  Aspartate aminotransferase increased, Grade 3: 1 (1) number of patients (%)
  Aspartate aminotransferase increased, Grade 4: 0 (0) number of patients (%)
  Constipation, Any Grade: 9 (9) number of patients (%)
  Constipation, Grade 1: 8 (8) number of patients (%)
  Constipation, Grade 2: 1 (1) number of patients (%)
  Constipation, Grade 3: 0 (0) number of patients (%)
  Constipation, Grade 4: 0 (0) number of patients (%)
  Diarrhea, Any Grade: 19 (19) number of patients (%)
  Diarrhea, Grade 1: 16 (16) number of patients (%)
  Diarrhea, Grade 2: 3 (3) number of patients (%)
  Diarrhea, Grade 3: 0 (0) number of patients (%)
  Diarrhea, Grade 4: 0 (0) number of patients (%)
  Dizziness, Any Grade: 9 (9) number of patients (%)
  Dizziness, Grade 1: 8 (8) number of patients (%)
  Dizziness, Grade 2: 1 (1) number of patients (%)
  Dizziness, Grade 3: 0 (0) number of patients (%)
  Dizziness, Grade 4: 0 (0) number of patients (%)
  Dry mouth, Any Grade: 8 (8) number of patients (%)
  Dry mouth, Grade 1: 8 (8) number of patients (%)
  Dry mouth, Grade 2: 0 (0) number of patients (%)
  Dry mouth, Grade 3: 0 (0) number of patients (%)
  Dry mouth, Grade 4: 0 (0) number of patients (%)
  Dysgeusia, Any Grade: 16 (16) number of patients (%)
  Dysgeusia, Grade 1: 16 (16) number of patients (%)
  Dysgeusia, Grade 2: 0 (0) number of patients (%)
  Dysgeusia, Grade 3: 0 (0) number of patients (%)
  Dysgeusia, Grade 4: 0 (0) number of patients (%)
  Dyspepsia, Any Grade: 6 (6) number of patients (%)
  Dyspepsia, Grade 1: 6 (6) number of patients (%)
  Dyspepsia, Grade 2: 0 (0) number of patients (%)
  Dyspepsia, Grade 3: 0 (0) number of patients (%)
  Dyspepsia, Grade 4: 0 (0) number of patients (%)
  Dyspnea, Any Grade: 5 (5) number of patients (%)
  Dyspnea, Grade 1: 2 (2) number of patients (%)
  Dyspnea, Grade 2: 1 (1) number of patients (%)
  Dyspnea, Grade 3: 1 (1) number of patients (%)
  Dyspnea, Grade 4: 1 (1) number of patients (%)
  Fatigue, Any Grade: 44 (45) number of patients (%)
  Fatigue, Grade 1: 33 (34) number of patients (%)
  Fatigue, Grade 2: 9 (9) number of patients (%)
  Fatigue, Grade 3: 2 (2) number of patients (%)
  Fatigue, Grade 4: 0 (0) number of patients (%)
  Headache, Any Grade: 9 (9) number of patients (%)
  Headache, Grade 1: 7 (7) number of patients (%)
  Headache, Grade 2: 1 (1) number of patients (%)
  Headache, Grade 3: 1 (1) number of patients (%)
  Headache, Grade 4: 0 (0) number of patients (%)
  Hyperglycemia, Any Grade: 10 (10) number of patients (%)
  Hyperglycemia, Grade 1: 9 (9) number of patients (%)
  Hyperglycemia, Grade 2: 1 (1) number of patients (%)
  Hyperglycemia, Grade 3: 0 (0) number of patients (%)
  Hyperglycemia, Grade 4: 0 (0) number of patients (%)
  Hyponatremia, Any Grade: 7 (7) number of patients (%)
  Hyponatremia, Grade 1: 7 (7) number of patients (%)
  Hyponatremia, Grade 2: 0 (0) number of patients (%)
  Hyponatremia, Grade 3: 0 (0) number of patients (%)
  Hyponatremia, Grade 4: 0 (0) number of patients (%)
  Hypophosphatemia, Any Grade: 8 (8) number of patients (%)
  Hypophosphatemia, Grade 1: 2 (2) number of patients (%)
  Hypophosphatemia, Grade 2: 4 (4) number of patients (%)
  Hypophosphatemia, Grade 3: 2 (2) number of patients (%)
  Hypophosphatemia, Grade 4: 0 (0) number of patients (%)
  Insomnia, Any Grade: 7 (7) number of patients (%)
  Insomnia, Grade 1: 6 (6) number of patients (%)
  Insomnia, Grade 2: 1 (1) number of patients (%)
  Insomnia, Grade 3: 0 (0) number of patients (%)
  Insomnia, Grade 4: 0 (0) number of patients (%)
  Lymphocyte count decreased, Any Grade: 37 (38) number of patients (%)
  Lymphocyte count decreased, Grade 1: 7 (7) number of patients (%)
  Lymphocyte count decreased, Grade 2: 15 (15) number of patients (%)
  Lymphocyte count decreased, Grade 3: 14 (14) number of patients (%)
  Lymphocyte count decreased, Grade 4: 1 (1) number of patients (%)
  Myalgia, Any Grade: 5 (5) number of patients (%)
  Myalgia, Grade 1: 4 (4) number of patients (%)
  Myalgia, Grade 2: 1 (1) number of patients (%)
  Myalgia, Grade 3: 0 (0) number of patients (%)
  Myalgia, Grade 4: 0 (0) number of patients (%)
  Nausea, Any Grade: 64 (65) number of patients (%)
  Nausea, Grade 1: 42 (43) number of patients (%)
  Nausea, Grade 2: 20 (20) number of patients (%)
  Nausea, Grade 3: 2 (2) number of patients (%)
  Nausea, Grade 4: 0 (0) number of patients (%)
  Neutrophil count decreased, Any Grade: 17 (17) number of patients (%)
  Neutrophil count decreased, Grade 1: 13 (13) number of patients (%)
  Neutrophil count decreased, Grade 2: 4 (4) number of patients (%)
  Neutrophil count decreased, Grade 3: 0 (0) number of patients (%)
  Neutrophil count decreased, Grade 4: 0 (0) number of patients (%)
  Platelet count decreased, Any Grade: 18 (18) number of patients (%)
  Platelet count decreased, Grade 1: 14 (14) number of patients (%)
  Platelet count decreased, Grade 2: 3 (3) number of patients (%)
  Platelet count decreased, Grade 3: 0 (0) number of patients (%)
  Platelet count decreased, Grade 4: 1 (1) number of patients (%)
  Vomiting, Any Grade: 32 (33) number of patients (%)
  Vomiting, Grade 1: 25 (26) number of patients (%)
  Vomiting, Grade 2: 7 (7) number of patients (%)
  White blood cell decreased, Any Grade: 27 (28) number of patients (%)
  White blood cell decreased, Grade 1: 20 (20) number of patients (%)
  White blood cell decreased, Grade 2: 7 (7) number of patients (%)
  White blood cell decreased, Grade 3: 0 (0) number of patients (%)
  White blood cell decreased, Grade 4: 0 (0) number of patients (%)
BRCAmut group
  grade 3/4 decreased lymphocyte count: 14%
  incidence of grade 3/4 toxicity: 24%
BRCAmut, DL1 50/50 mg AM/PM
  Abdominal pain, Grade 3: 0 number of patients (%)
  Alkaline phosphatase increased, Grade 3: 1 (14) number of patients (%)
  Anemia, Grade 3: 0 number of patients (%)
  Anemia, Grade 4: 0 number of patients (%)
  Any Grade 3/4 toxicity: 1 (14) number of patients (%)
  Any Grade 3 toxicity: 1 (14) number of patients (%)
  Any Grade 4 toxicity: 0 number of patients (%)
  Appendicitis, Grade 3: 0 number of patients (%)
  Aspartate aminotransferase increased, Grade 3: 1 (14) number of patients (%)
  Dehydration, Grade 3: 0 number of patients (%)
  Dyspnea, Grade 4: 0 number of patients (%)
  Fatigue, Grade 3: 0 number of patients (%)
  Headache, Grade 3: 0 number of patients (%)
  Hypophosphatemia, Grade 3: 0 number of patients (%)
  Lymphocyte count decreased, Grade 3: 0 number of patients (%)
  Lymphocyte count decreased, Grade 4: 0 number of patients (%)
  Nausea, Grade 3: 0 number of patients (%)
  Platelet count decreased, Grade 4: 0 number of patients (%)
  Thromboembolic event, Grade 3: 0 number of patients (%)
  Thromboembolic event, Grade 4: 0 number of patients (%)
  Urinary tract infection, Grade 3: 0 number of patients (%)
BRCAmut, DL2 100/50 mg AM/PM
  Abdominal pain, Grade 3: 0 number of patients (%)
  Alkaline phosphatase increased, Grade 3: 0 number of patients (%)
  Anemia, Grade 3: 0 number of patients (%)
  Anemia, Grade 4: 0 number of patients (%)
  Any Grade 3/4 toxicity: 1 (33) number of patients (%)
  Any Grade 3 toxicity: 0 number of patients (%)
  Any Grade 4 toxicity: 1 (33) number of patients (%)
  Appendicitis, Grade 3: 0 number of patients (%)
  Aspartate aminotransferase increased, Grade 3: 0 number of patients (%)
  Dehydration, Grade 3: 0 number of patients (%)
  Dyspnea, Grade 4: 0 number of patients (%)
  Fatigue, Grade 3: 0 number of patients (%)
  Headache, Grade 3: 0 number of patients (%)
  Hypophosphatemia, Grade 3: 0 number of patients (%)
  Lymphocyte count decreased, Grade 3: 0 number of patients (%)
  Lymphocyte count decreased, Grade 4: 0 number of patients (%)
  Nausea, Grade 3: 0 number of patients (%)
  Platelet count decreased, Grade 4: 0 number of patients (%)
  Thromboembolic event, Grade 3: 0 number of patients (%)
  Thromboembolic event, Grade 4: 1 (33) number of patients (%)
  Urinary tract infection, Grade 3: 0 number of patients (%)
BRCAmut, DL3 100/100 mg AM/PM
  Abdominal pain, Grade 3: 0 number of patients (%)
  Alkaline phosphatase increased, Grade 3: 0 number of patients (%)
